Ten molecules from ChEMBL document CHEMBL1153427, “1-Sulfonyl-4-acylpiperazines as selective cannabinoid-1 receptor (CB1R) inverse agonists for the treatment of obesity” (J Med Chem, 2009) can be followed below.

Series [1] addresses T1, Cannabinoid receptor 1 (Homo sapiens, UniProt P21554). The series can be described thus: Displacement of [3H]CP-55940 from human recombinant CB1R expressed in CHO cells. The class given is cell-based. An outline of the steps: (§1)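 Radioligand competition used 0.5 nM [³H]CP55940 with recombinant human CB1R-CHO or CB2R-CHO membranes. Bound and free ligand were separated by filtration, and IC₅₀ came from nonlinear curve fitting.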
In general terms: In a radioligand displacement assay an active substance lowers the binding of a labelled ligand.

For series [2], the target named is T1, Cannabinoid receptor 1. The series can be described thus: Inverse agonist activity at human recombinant CB1R expressed in CHO cells assessed as increase in forskolin-stimulated cAMP level. It counts as functional, cell-based. An outline of the steps: (§2)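 Recombinant CB1R-CHO cells were incubated with test compound across a range of concentrations, plus forskolin and the phosphodiesterase inhibitor IBMX. Buffer was Earle's balanced salt solution with 5 mM MgCl₂, 10 mM HEPES pH 7.3 and 1 mg/mL BSA, for 30 min at room temperature, with cAMP read out.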
A general note: Changes in cAMP serve as a functional read-out for many G protein-coupled receptors.

Series [3] concerns the target Cannabinoid receptor 2 (Homo sapiens, UniProt P34972). The series can be described thus: Displacement of [3H]CP-55940 from human recombinant CB2R expressed in CHO cells. It counts as cell-based. An outline of the steps:
as §1

In series [4] the test system is Rattus norvegicus. Nature of the series: Reduction of overnight food intake in diet induced obese Sprague-Dawley rat at 3 mg/kg, po. It counts as functional. Set-up: scale not given: the % may be the effect or the level left. An outline of the steps:
(§3)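 Male DIO rats were acclimated at least 3 days in an automated food-intake system, where computer-linked balances logged grams of food eaten every 5 min. They were fed milled MHF diet throughout. Compound or vehicle (10% Tween-80 in water) was given by oral gavage 1 h before dark-cycle onset. Overnight food intake and body-weight change were measured against vehicle, with significance set at P < 0.05.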

Series [5] concerns Rattus norvegicus. The series can be described thus: Reduction of body weight in diet induced obese Sprague-Dawley rat at 3 mg/kg, po. The class given is functional. The essentials: as §3
For series [6], the target named is T2, Cannabinoid receptor 1 (Rattus norvegicus, UniProt P20272). The series can be described thus: Displacement of [3H]CP-55940 from rat recombinant CB1R expressed in CHO cells. The class given is cell-based.
T2 sequence (P20272 whole entry): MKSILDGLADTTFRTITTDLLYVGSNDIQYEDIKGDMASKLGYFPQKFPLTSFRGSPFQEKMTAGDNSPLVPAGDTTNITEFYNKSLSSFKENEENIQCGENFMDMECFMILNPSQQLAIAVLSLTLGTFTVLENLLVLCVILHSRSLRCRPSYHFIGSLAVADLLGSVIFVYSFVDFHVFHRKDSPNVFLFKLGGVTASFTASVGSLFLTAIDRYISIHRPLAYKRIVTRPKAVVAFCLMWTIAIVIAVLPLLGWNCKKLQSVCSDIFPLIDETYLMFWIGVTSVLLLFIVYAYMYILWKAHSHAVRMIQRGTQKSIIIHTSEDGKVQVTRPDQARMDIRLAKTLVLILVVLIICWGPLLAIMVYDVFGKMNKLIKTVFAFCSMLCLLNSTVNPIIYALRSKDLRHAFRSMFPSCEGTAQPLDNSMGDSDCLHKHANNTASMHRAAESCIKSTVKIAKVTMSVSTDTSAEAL
Series [7] has as its target T1, Cannabinoid receptor 1. The series can be described thus: Displacement of [3H]SR141716 from human recombinant CB1R expressed in CHO cells. It counts as cell-based.
The target of series [8] is T2, Cannabinoid receptor 1. Nature of the series: Displacement of [3H] SR-141716 from rat recombinant CB1R expressed in CHO cells. It counts as cell-based.
Series [9] is described as follows: Ratio of drug level in brain to plasma in Sprague-Dawley rat at 1 mg/kg, iv and 2 mg/kg, po over 0.25 to 4 hrs. The class given is ADME, organism-based. An outline of the steps: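 Male Sprague-Dawley rats got 1 mpk iv for brain penetration and were euthanised by CO₂ 1 h later. Whole brain was frozen on dry ice, and blood was taken by cardiac puncture into lithium heparin. PK arms were dosed 1 mpk iv and 2 mpk po, with blood sampled at several time points. Plasma and brain homogenate were extracted by protein precipitation and analysed by LCMS².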

Series [10] deals with T2, Cannabinoid receptor 1. Nature of the series: Antagonist activity at rat recombinant CB1R expressed in CHO cells assessed as inhibition of methanandamide-stimulated cAMP level. It counts as functional, cell-based. An outline of the steps: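 Antagonist mode of the forskolin-stimulated cAMP assay in CB1R-CHO cells. Methanandamide at 300 nM was the agonist challenge, and IC₅₀ was determined across test-compound concentrations. Percent inhibition was also recorded at a single 2 µM test concentration.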

Series [11] addresses T2, Cannabinoid receptor 1. Nature of the series: Agonist activity at rat recombinant CB1R expressed in CHO cells assessed as inhibition of forskolin-stimulated cAMP level. It counts as functional, cell-based. The essentials: as §2
Series [12] has as its target Voltage-gated inwardly rectifying potassium channel KCNH2 (Homo sapiens, UniProt Q12809). Nature of the series: Inhibition of human ERG by MK-0499 binding assay.
Series [13] in a line: Plasma clearance in Sprague-Dawley rat at 1 mg/kg, iv and 2 mg/kg, po. It counts as ADME, organism-based. The essentials: (§4)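 Male Sprague-Dawley rats received 1 mpk intravenously or 2 mpk orally. Blood was drawn at various time points into lithium heparin and centrifuged, and plasma was stored at -70 °C. Plasma was extracted by protein precipitation and analysed by LC-MS/MS.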

Series [14] in a line: Volume of distribution at steady state in Sprague-Dawley rat at 1 mg/kg, iv and 2 mg/kg, po. To be noted: in vivo, read-out: Vdss. It counts as ADME, organism-based. An outline of the steps:
as §4

A short description of series [15]: Bioavailability in Sprague-Dawley rat at 1 mg/kg, iv and 2 mg/kg, po. The class given is ADME, organism-based. To be noted: in vivo. The essentials:
as §4

Series [16] in a line: Ratio of drug level in brain to plasma in Sprague-Dawley rat at 1 mg/kg, iv and 2 mg/kg, po after 4 hrs. The class given is ADME, organism-based.
The target of series [17] is T1, Cannabinoid receptor 1. The series can be described thus: Agonist activity at human recombinant CB1R expressed in CHO cells assessed as inhibition of forskolin-stimulated cAMP level. The class given is functional, cell-based. An outline of the steps: as §2
A short description of series [18]: Half life in Sprague-Dawley rat at 1 mg/kg, iv and 2 mg/kg, po. The class given is ADME, organism-based. As to conditions: in vivo. An outline of the steps:
as §4

Each structure is given as a SMILES string.

T1 sequence (P21554 whole entry): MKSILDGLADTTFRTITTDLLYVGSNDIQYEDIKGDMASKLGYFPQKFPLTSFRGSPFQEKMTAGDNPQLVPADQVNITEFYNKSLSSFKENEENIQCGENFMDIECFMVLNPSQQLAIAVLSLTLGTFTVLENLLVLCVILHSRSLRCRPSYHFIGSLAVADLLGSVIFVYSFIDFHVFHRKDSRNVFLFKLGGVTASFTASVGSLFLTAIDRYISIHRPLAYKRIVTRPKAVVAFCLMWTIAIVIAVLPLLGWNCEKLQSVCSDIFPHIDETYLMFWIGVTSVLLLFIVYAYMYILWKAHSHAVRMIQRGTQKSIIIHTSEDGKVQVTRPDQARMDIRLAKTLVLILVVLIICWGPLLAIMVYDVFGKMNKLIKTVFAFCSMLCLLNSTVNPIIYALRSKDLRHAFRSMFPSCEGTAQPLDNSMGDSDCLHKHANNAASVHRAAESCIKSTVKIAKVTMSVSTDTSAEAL
Cannabinoid receptor 2, sequence (P34972 whole entry): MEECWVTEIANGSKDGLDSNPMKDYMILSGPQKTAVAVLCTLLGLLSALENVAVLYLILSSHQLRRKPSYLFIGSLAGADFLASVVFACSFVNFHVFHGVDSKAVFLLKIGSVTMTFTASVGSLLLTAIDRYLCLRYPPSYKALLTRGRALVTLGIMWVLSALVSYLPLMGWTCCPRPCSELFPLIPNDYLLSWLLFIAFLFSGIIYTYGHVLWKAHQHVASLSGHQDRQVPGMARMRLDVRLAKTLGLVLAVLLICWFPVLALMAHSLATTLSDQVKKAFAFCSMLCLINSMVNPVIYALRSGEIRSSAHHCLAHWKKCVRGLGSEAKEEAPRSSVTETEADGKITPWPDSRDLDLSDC
Voltage-gated inwardly rectifying potassium channel KCNH2, sequence (Q12809 whole entry): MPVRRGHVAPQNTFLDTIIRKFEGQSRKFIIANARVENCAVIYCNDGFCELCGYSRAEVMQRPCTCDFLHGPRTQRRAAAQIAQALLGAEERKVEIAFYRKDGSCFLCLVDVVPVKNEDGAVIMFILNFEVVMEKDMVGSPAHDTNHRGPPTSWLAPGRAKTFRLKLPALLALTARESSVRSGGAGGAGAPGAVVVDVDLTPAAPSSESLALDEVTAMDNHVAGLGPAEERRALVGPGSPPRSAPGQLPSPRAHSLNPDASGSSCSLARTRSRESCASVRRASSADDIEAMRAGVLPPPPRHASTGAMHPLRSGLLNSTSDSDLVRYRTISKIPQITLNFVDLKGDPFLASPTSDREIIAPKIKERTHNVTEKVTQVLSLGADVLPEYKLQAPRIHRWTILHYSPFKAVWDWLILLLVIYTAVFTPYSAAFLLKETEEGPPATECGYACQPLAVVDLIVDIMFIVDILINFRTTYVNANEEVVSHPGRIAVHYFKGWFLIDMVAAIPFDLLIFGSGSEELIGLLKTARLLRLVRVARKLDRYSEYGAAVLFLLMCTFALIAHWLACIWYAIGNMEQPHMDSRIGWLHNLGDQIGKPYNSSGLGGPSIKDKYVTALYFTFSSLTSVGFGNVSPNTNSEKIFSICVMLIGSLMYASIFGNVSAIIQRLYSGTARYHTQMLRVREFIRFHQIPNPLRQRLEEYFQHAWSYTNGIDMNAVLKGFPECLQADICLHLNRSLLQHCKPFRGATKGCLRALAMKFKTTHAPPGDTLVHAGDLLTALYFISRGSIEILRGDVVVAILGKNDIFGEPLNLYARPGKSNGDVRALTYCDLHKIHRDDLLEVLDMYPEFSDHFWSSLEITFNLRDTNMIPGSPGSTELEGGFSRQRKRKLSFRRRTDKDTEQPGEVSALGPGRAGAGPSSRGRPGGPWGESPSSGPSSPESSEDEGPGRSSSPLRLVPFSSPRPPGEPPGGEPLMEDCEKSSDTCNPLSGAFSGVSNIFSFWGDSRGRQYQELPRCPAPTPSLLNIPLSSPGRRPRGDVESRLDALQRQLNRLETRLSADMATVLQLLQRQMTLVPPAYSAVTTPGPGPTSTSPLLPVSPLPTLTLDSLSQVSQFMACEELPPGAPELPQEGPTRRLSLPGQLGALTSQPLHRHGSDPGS

For `O=C(Cc1ccc(C(F)(F)F)cc1)N1CCN(S(=O)(=O)c2cc(C3CC3)cc(C(F)(F)F)c2)CC1`, the IC50 in series [1] was 1.2 nM; in series [3], above 10000 nM; in [6], 27 nM; in [7], 0.5 nM; in series [8] it was 11 nM; in series [10] it was 1.9 nM. Moreover, the EC50 in [2] came to 1 nM; in [11], 0.6 nM. Also, the Activity is given as -40% in series [4] and -2 g in [5]. Moreover, the Kp in series [9] is 1.1.

Take `Cc1cc(C)cc(S(=O)(=O)N2CCN(C(=O)C3CCCCC3)CC2)c1`: the half-maximal inhibitory concentration (IC50) in series [1] was 400 nM; in [3], above 10000 nM. Further, the EC50 in series [2] is 1.1 nM.

Take `O=C([C@@H]1C[C@H]1c1ccc(C(F)(F)F)cc1)N1CCN(S(=O)(=O)c2cc(C(O)C(F)(F)F)cc(C(F)(F)F)c2)CC1` (mixture of isomers): the IC50 in series [1] was 1.5 nM; in series [3] it was above 10000 nM; in [12] it was 60 nM. In series [5], the Activity is -8 g.

Regarding `O=C([C@@H]1C[C@H]1c1ccc(C(F)(F)F)cc1)N1CCN(S(=O)(=O)c2cc(CCO)cc(C(F)(F)F)c2)CC1`, the figures for the IC50 in series [1], in series [3] and in series [12] were 4 nM, above 10000 nM and 900 nM, respectively.

Turning to `O=C(Cc1ccc(C(F)(F)F)cc1)N1CCN(S(=O)(=O)c2cc(C(F)(F)F)cc(C(F)(F)F)c2)CC1`, the IC50 in [1] is 5 nM; in [3] it was above 10000 nM. Further, in series [2], the EC50 is 1 nM.

For the molecule `O=C([C@@H]1C[C@H]1c1ccc(C(F)(F)F)cc1)N1CCN(S(=O)(=O)c2cc(C3CC3)cc(C(F)(F)F)c2)CC1`, the half-maximal inhibitory concentration (IC50) was 0.3 nM in series [1]; above 10000 nM in [3]; 2.2 nM in [6]; 0.1 nM in series [7]; 0.2 nM in series [8]; 9.2 nM in series [10]. The figures for the EC50 in series [2], in [17] and in [11] were 5.8 nM, 5.8 nM and 3.4 nM, respectively. This molecule also showed a clearance in [13] of 3.7 mL/min/kg. Also, in series [14], the Vd came out at 5.4 L/kg. Besides, the bioavailability in [15] amounted to 74%. Also, the partition ratio (Kp) at 4 h in [16] amounted to 0.3. Further, the Activity in [4] is -59%; in [5] it was -14 g. Also, the half-life in [18] was 22 h. Moreover, in [9], the Kp turned out to be 0.8.

As for `O=C([C@@H]1C[C@H]1c1ccc(C(F)(F)F)cc1)N1CCN(S(=O)(=O)c2cc(-c3ccn[nH]3)cc(C(F)(F)F)c2)CC1`, the results for the IC50 in series [1], in series [3] and in series [12] were 0.3 nM, above 10000 nM and 500 nM, respectively. Further, in series [5], the Activity is -10 g.

As to `O=C(Cc1ccc(C(F)(F)F)cc1)N1CCN(S(=O)(=O)c2cc(Br)cc(C(F)(F)F)c2)CC1`, the results for the 50% inhibitory concentration (IC50) in series [1] and in series [3] were 6 nM and above 10000 nM, respectively. The EC50 in [2] came out at 1 nM.

For `O=C(C1CCCCC1)N1CCN(S(=O)(=O)c2cccc3ccccc23)CC1`, the IC50 in [1] was 95 nM; in series [3], above 10000 nM. Further, the EC50 in [2] is 0.6 nM.

On to `O=C(c1ccc(C(F)(F)F)cc1)N1CCN(S(=O)(=O)c2cc(C3CC3)cc(C(F)(F)F)c2)CC1`, for which the IC50 worked out at 58 nM in series [1]; 175 nM in [6]; 47 nM in series [7]; 227 nM in [8]; 77 nM in series [10]. This molecule also came in with a clearance in [13] of 1.9 mL/min/kg. For the same molecule, the Vd in [14] stood at 2.7 L/kg. This molecule also displayed a bioavailability in series [15] of 47%. Also, the Activity in series [4] is listed as -14%; in series [5], 8 g. In addition, the EC50 amounted to 1.3 nM in series [17] and 4.4 nM in [11]. For the same molecule, in series [18], the half-life is 19 h. The Kp in series [9] was determined as 0.8.

What is called IC50 is the midpoint of a concentration-inhibition curve. The term EC50 denotes the concentration that produces a half-maximal response. The term Kp denotes the ratio of the level in a tissue or fluid to that in plasma or blood. Usually bioavailability stands for dose-corrected exposure relative to a reference, in per cent. Broadly, the half-life is how long it takes for the measured level to halve.
